Data as given in ChEMBL document CHEMBL4024783, “Alkylated Piperazines and Piperazine-Azole Hybrids as Antifungal Agents” (J Med Chem, 2018).
In brackets after ≈: the same amount, converted by molar mass. Activity calls are given as the source filed them. The calls are words filed in the database; no cut-off is given here.

How the values were obtained:
Candida albicans [1] = test: Antifungal activity against Candida albicans ATCC 64124 after 48 hrs by broth dilution method; assay type: functional; details: Candida albicans, ATCC 64124, 48 h
Outline: (§1)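 CLSI M27-A3 broth microdilution with minor modifications. Overnight YPD culture grown at 35 °C, 200 rpm, adjusted to OD600 0.12, diluted in RPMI 1640 buffered to pH 7.0 with 0.165 M MOPS to a final 1–2 × 10^3 CFU/mL. Test compounds at 0.015–31.3 µg/mL, 48 h at 35 °C, DMSO <1.25%. […] Triplicate.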

Aspergillus terreus = test: Antifungal activity against Aspergillus terreus ATCC MYA-3633 after 48 hrs by broth dilution method; assay type: functional; details: Aspergillus terreus, ATCC MYA-3633, 48 h
Outline: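 Molds tested per CLSI M38-A2. Spores were harvested from sporulating PDA cultures by filtering through glass wool and counted on a hemocytometer. Serial dilutions (0.03–31.3 µg/mL) were made in RPMI 1640 buffered to pH 7.0 with 0.165 M MOPS, final inoculum 5 × 10^5 CFU/mL.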

[2] = Cytotoxicity against HEK293 cells assessed as cell survival at 7.8 ug/mL after 24 hrs by resazurin-based fluorescence assay; details: human, read-out: Survival
Outline: (§2)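 Cells were grown in DMEM with 10% FBS and 1% Pen/Strep at 37 °C, 5% CO2. HEK-293 was seeded at 10000 cells/well; A549 and BEAS-2B at 3000 cells/well. After 16 h, cells were exposed for 24 h to final 0.13–31 µg/mL in 0.1–0.4% DMSO, then given resazurin for 6–10 h. Read at ex 560/em 590. […] Run in duplicate.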

Candida albicans [3] = test: Antifungal activity against itraconazole and fluconazole resistant Candida albicans ATCC MYA-1237 after 48 hrs by broth dilution method; assay type: functional; details: Candida albicans, ATCC MYA-1237, 48 h; outline: as §1
Candida parapsilosis [4] = test: Antifungal activity against Candida parapsilosis ATCC 22019 after 48 hrs in the presence of 10% FBS by broth dilution method; assay type: functional; details: Lodderomyces parapsilosis, ATCC 22019, 48 h
Aspergillus nidulans [5] = test: Antifungal activity against Aspergillus nidulans ATCC 38163 after 48 hrs in the presence of 10% FBS by broth dilution method; assay type: functional; details: ATCC 38163, 48 h
Candida albicans [6] = test: Antifungal activity against itraconazole and fluconazole susceptible Candida albicans ATCC MYA-2310 after 48 hrs by broth dilution method; assay type: functional; details: Candida albicans, ATCC MYA-2310, 48 h
Candida albicans [7] = test: Ratio of MIC80 for voriconazole resistant Candida albicans ATCC 64124 sessile cells to MIC for voriconazole resistant Candida albicans ATCC 64124; assay type: functional
Candida albicans [8] = test: Antibiofilm activity against voriconazole resistant Candida albicans ATCC 64124 sessile cells incubated for 24 hrs by XTT reduction assay; assay type: functional; details: ATCC 64124, 24 h
Outline: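 Strain B grown overnight in YPD broth at 35 °C, diluted to OD600 0.1 (~10^6 CFU/mL), then grown statically for 24 h at 37 °C to form biofilm. Washed with PBS, then drug in RPMI 1640 at 0.12–62.5 µg/mL for 24 h at 37 °C. Read-out: XTT 0.5 mg/mL with menadione 1 µM, 2 h, A490. SMIC50/SMIC80 are 50%/80% decreases versus drug-free biofilm. Duplicate.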

[9] = Cytotoxicity against human A549 cells assessed as cell survival at 7.8 ug/mL after 24 hrs by resazurin-based fluorescence assay; details: read-out: Survival; outline: as §2
Candida albicans [10] = test: Antifungal activity against itraconazole and fluconazole resistant Candida albicans ATCC 90819 after 48 hrs by broth dilution method; assay type: functional; details: Candida albicans, ATCC 90819, 48 h; outline: as §1
Candida albicans [11] = test: Antifungal activity against itraconazole and fluconazole resistant Candida albicans ATCC MYA-1003 after 48 hrs by broth dilution method; assay type: functional; details: Candida albicans, ATCC MYA-1003, 48 h; outline: as §1
[12] = Aqueous solubility of the compound; assay type: physicochemical; details: buffer
Candida parapsilosis [13] = test: Antifungal activity against Candida parapsilosis ATCC 22019 after 48 hrs by broth dilution method; assay type: functional; details: Lodderomyces parapsilosis, ATCC 22019, 48 h
Candida parapsilosis [14] = test: Fungistatic activity against Candida parapsilosis ATCC 22019 up to 8 times MIC incubated for 24 hrs by time kill assay; assay type: functional
Outline: (§3)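 Overnight YPD cultures were diluted in RPMI 1640 to OD600 0.12–0.13; initial inoculum 1–4 × 10^5 CFU/mL. […] Shaken at 200 rpm, 35 °C, for 24 h, sampling at 0, 3, 6, 9, 12 and 24 h. Serial dilutions were plated on PDA and CFU counted; detection limit 100 CFU/mL; duplicate.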

[15] = Cytotoxicity against human BEAS2B cells assessed as cell survival at 7.8 ug/mL after 24 hrs by resazurin-based fluorescence assay; details: BEAS-2B cells, read-out: Survival; outline: as §2
Pichia kudriavzevii = test: Antifungal activity against Candida krusei ATCC 6258 after 48 hrs by broth dilution method; assay type: functional; details: Pichia kudriavzevii, ATCC 6258, 48 h
Outline: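 Yeasts tested per CLSI M27-A3 with minor changes. An overnight YPD culture (35 °C, 200 rpm) was adjusted to OD600 0.12 and diluted in MOPS-buffered RPMI 1640 (pH 7.0) to a final 1–2 × 10^3 CFU/mL. Compounds 0.015–31.3 µg/mL, DMSO <1.25%.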

[16] = Solubility of the compound in DMSO; assay type: physicochemical
Aspergillus nidulans [17] = test: Antifungal activity against Aspergillus nidulans ATCC 38163 after 48 hrs by broth dilution method; assay type: functional; details: Aspergillus nidulans, ATCC 38163, 48 h
Outline: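 A. nidulans run per CLSI M38-A2. PDA spores were filtered through glass wool and counted by hemocytometer. Test range 0.03–31.3 µg/mL in MOPS-buffered RPMI 1640 (pH 7.0), final 5 × 10^5 CFU/mL.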

Nakaseomyces glabratus [18] = test: Antifungal activity against Candida glabrata ATCC 2001 after 48 hrs by broth dilution method; assay type: functional, CBS 138; details: Nakaseomyces glabratus, CBS 138, 48 h
Aspergillus flavus = test: Antifungal activity against Aspergillus flavus ATCC MYA-3631 after 48 hrs by broth dilution method; assay type: functional; details: ATCC MYA-3631, 48 h
Nakaseomyces glabratus [19] = test: Fungicidal activity against Candida glabrata ATCC 2001 at 4 times MIC incubated for 24 hrs by time kill assay; assay type: functional; details: CBS 138; outline: as §3
Candida albicans [20] = test: Antifungal activity against Candida albicans ATCC 10231 after 48 hrs in the presence of 10% FBS by broth dilution method; assay type: functional; details: ATCC 10231, 48 h
Candida albicans [21] = test: Antifungal activity against Candida albicans ATCC 10231 after 48 hrs by broth dilution method; assay type: functional; details: ATCC 10231, 48 h
Candida albicans [22] = test: Antifungal activity against itraconazole and fluconazole susceptible Candida albicans ATCC MYA-2876 after 48 hrs by broth dilution method; assay type: functional; details: Candida albicans, ATCC MYA-2876, 48 h
Candida albicans [23] = test: Inhibition of 14alpha-demethylase in Candida albicans ATCC 10231 assessed as ergosterol levels at […] by GC-MS analysis; design: scale not given: the % may be the effect or the level left
Candida albicans [24] = test: Inhibition of 14alpha-demethylase in Candida albicans ATCC 10231 assessed as 14alpha-methyl ergosta-8,24(28)-dien-3beta,6alpha-diol levels at […] by GC-MS analysis; design: scale not given: the % may be the effect or the level left
HEK293 = test: Cytotoxicity against HEK293 cells at 7.8 ug/mL after 24 hrs by resazurin-based fluorescence assay; assay type: cell-based; details: human, hek293, 24 h
Outline: (§4)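 Cells grown in DMEM with 10% FBS at 37 °C, 5% CO2, and seeded at 10000 (HEK-293) or 3000 (BEAS-2B, A549) per well. After 16 h, exposed 24 h to 0.13–31 µg/mL final in medium with 0.1–0.4% DMSO. Resazurin added for 6–10 h; fluorescence read at 560/590 nm and survival normalized to DMSO control after background subtraction. Triton X-100 12.5% v/v positive control; duplicate.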

A549 = test: Cytotoxicity against human A549 cells up to 7.8 ug/mL after 24 hrs by resazurin based fluorescence assay; assay type: cell-based; details: a549, 24 h; outline: as §4
Candida albicans [25] = test: Inhibition of 14alpha-demethylase in Candida albicans ATCC 10231 assessed as total sterol levels at […] by GC-MS analysis; design: scale not given: the % may be the effect or the level left
BEAS-2B = test: Cytotoxicity against human BEAS2B cells at 7.8 ug/mL after 24 hrs by resazurin-based fluorescence assay; assay type: cell-based; outline: as §4
Candida albicans [26] = test: Antifungal activity against Candida albicans ATCC 10231 at 3.9 ug/mL incubated for 1 hr by propidium iodide staining-based fluorescence microscopic method; assay type: functional
Outline: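 C. albicans ATCC 10231 from an overnight YPD culture (35 °C, 200 rpm) was transferred into RPMI 1640 and exposed to drug. Membrane integrity was assessed by uptake of propidium iodide under fluorescence microscopy.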

Candida albicans [27] = test: Inhibition of 14alpha-demethylase in Candida albicans ATCC 10231 assessed as lanosterol levels at […] by GC-MS analysis; design: scale not given: the % may be the effect or the level left
Candida albicans [28] = test: Inhibition of 14alpha-demethylase in Candida albicans ATCC 10231 assessed as eburicol levels at […] by GC-MS analysis; design: scale not given: the % may be the effect or the level left
Candida albicans [29] = test: Fungicidal activity against Candida albicans ATCC 10231 at 4 times MIC incubated for 24 hrs by time kill assay; assay type: functional; outline: as §3

In the case of CCCCCCCCCCCCN1CCN(CC(O)(Cn2cncn2)c2ccc(F)cc2F)CC1 (stereo unspecified), the MIC (Candida albicans [1]) is reported as 15.9 µM (≈ 7.82 µg/mL), the MIC (Aspergillus terreus) is reported as 7.9 µM (≈ 3.88 µg/mL) and the viability at 24 h, 7.8 ug/mL [2] is reported as less than 40%. For the same compound, the MIC (Candida albicans [3]) was 15.9 µM (≈ 7.82 µg/mL), the MIC (Candida parapsilosis [4]) was 0.06 µg/mL and the MIC (Aspergillus nidulans [5]) was 3.9 µg/mL. For the same compound, the MIC (Candida albicans [6]) was 15.9 µM (≈ 7.82 µg/mL), the Ratio (Candida albicans [7]) was 1 - 2 and the MIC50 (Candida albicans [8]) was 7.8 µg/mL (≈ 15.9 µM). The MIC80 (Candida albicans [8]) was 15.6 µg/mL (≈ 31.7 µM), the viability at 24 h, 7.8 ug/mL [9] was less than 40% and the MIC (Candida albicans [10]) was 7.9 µM (≈ 3.88 µg/mL). For the same compound, the MIC (Candida albicans [11]) was 31.7 µM (≈ 15.6 µg/mL), the solubility [12] was “Soluble” and the MIC (Candida parapsilosis [13]) was 0.03 µM (≈ 0.0148 µg/mL). The Activity (Candida parapsilosis [14]) was “Active”, the viability at 24 h, 7.8 ug/mL [15] was less than 40% and the MIC (Pichia kudriavzevii) was 0.98 µM (≈ 0.482 µg/mL). The solubility [16] was “Soluble”, the MIC (Aspergillus nidulans [17]) was 7.9 µM (≈ 3.88 µg/mL) and the MIC (Nakaseomyces glabratus [18]) was 2 µM (≈ 0.983 µg/mL). For the same compound, the MIC (Aspergillus flavus) was 3.9 µM (≈ 1.92 µg/mL), the Activity (Nakaseomyces glabratus [19]) was “Active” and the MIC (Candida albicans [20]) was 1.95 µg/mL. For the same compound, the MIC (Candida albicans [21]) was 3.9 µM (≈ 1.92 µg/mL) and the MIC (Candida albicans [22]) was 7.9 µM (≈ 3.88 µg/mL).
CCCCCCCCCCN1CCN(CC(O)(Cn2cncn2)c2ccc(F)cc2F)CC1 (stereo unspecified) showed an MIC (Candida albicans [1]) of 8.4 µM (≈ 3.89 µg/mL), an MIC (Aspergillus terreus) of 2.1 µM (≈ 0.974 µg/mL) and an MIC (Candida albicans [3]) of 16.8 µM (≈ 7.79 µg/mL). For the same compound, the Activity (Candida albicans [23]) was 30.1%, the Activity (Candida albicans [24]) was 15.4% and the MIC (Candida parapsilosis [4]) was 0.06 µg/mL. For the same compound, the MIC (Aspergillus nidulans [5]) was 0.975 µg/mL, the MIC (Candida albicans [6]) was 16.8 µM (≈ 7.79 µg/mL) and the MIC50 (Candida albicans [8]) was 15.6 µg/mL (≈ 33.6 µM). The MIC80 (Candida albicans [8]) was 62.5 µg/mL (≈ 135 µM), the MIC (Candida albicans [10]) was 8.4 µM (≈ 3.89 µg/mL) and the MIC (Candida albicans [11]) was 8.4 µM (≈ 3.89 µg/mL). For the same compound, the solubility [12] was “Soluble”, the Activity (HEK293) was “Toxic” and the Activity (A549) was “Non-Toxic”. For the same compound, the MIC (Candida parapsilosis [13]) was 0.03 µM (≈ 0.0139 µg/mL), the Activity (Candida parapsilosis [14]) was “Active” and the MIC (Pichia kudriavzevii) was 4.2 µM (≈ 1.95 µg/mL). For the same compound, the Activity (Candida albicans [25]) was 2.8 to 14.4%, the solubility [16] was “Soluble” and the Activity (BEAS-2B) was “Toxic”. For the same compound, the Activity (Candida albicans [26]) was “inactive”, the MIC (Aspergillus nidulans [17]) was 2.1 µM (≈ 0.974 µg/mL) and the MIC (Nakaseomyces glabratus [18]) was greater than 67.5 µM. It also gave an MIC (Aspergillus flavus) of 0.5 µM (≈ 0.232 µg/mL), an MIC (Candida albicans [20]) of 0.975 µg/mL and an Activity (Candida albicans [27]) of 33.4%. For the same compound, the Activity (Candida albicans [28]) was 1.25%, the Activity (Candida albicans [29]) was “Active” and the MIC (Candida albicans [21]) was 2.1 µM (≈ 0.974 µg/mL).
